In ChEMBL document CHEMBL2163224, “In silico discovery of a compound with nanomolar affinity to antithrombin causing partial activation and increased heparin affinity” (J Med Chem, 2012):
Activity calls are given as the source filed them. The calls are words filed in the database; no cut-off is given here.

Legend:
Homo sapiens [1] = species: Homo sapiens; assay: Induction of conformational changes in purified human antithrombin assessed as induction of antithrombin polymer formation up to 14.8 uM at 37 or 42 degC incubated for 2 days in absence of urea by native PAGE
How it was run: (§1)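 Antithrombin incubated with compound up to 14.8 μM at 37 or 42 °C for 2 days; latent form and polymers assessed by immunoelectrophoresis on 8% (w/v) nondenaturing PAGE with or without 7 M urea.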

Homo sapiens [2] = species: Homo sapiens; assay: Activation of purified human antithrombin-low affinity heparin interaction assessed as antithrombin-mediated inhibition of thrombin by measuring as second order association rate constant for chromogenic substrate hydrolysis at 1 uM by microplate reader based assay
Homo sapiens [3] = species: Homo sapiens; assay: Activation of antithrombin L99F mutant in type 2 antithrombin deficiency patient plasma assessed as inhibition of S-2238 hydrolysis at 148 uM incubated for 5 mins in presence of 1 uM unfractionated heparin (reference value: 33.22 +/- 2.93%); assay type: cell-free; parameters: scale not given: the % may be the effect or the level left
Homo sapiens [4] = species: Homo sapiens; assay: Activation of antithrombin L99F mutant in type 2 antithrombin deficiency patient plasma assessed as inhibition of S-2238 hydrolysis at 148 uM incubated for 5 mins in presence of mouse Py-4-1 cells (reference value: 33.22 +/- 2.93%); assay type: cell-free; parameters: scale not given: the % may be the effect or the level left
Homo sapiens [5] = species: Homo sapiens; assay: Induction of conformational changes in purified human antithrombin assessed as induction of transition latent conformation up to 14.8 uM at 37 or 42 degC incubated for 2 days in presence of urea by native PAGE; how it was run: as §1
Homo sapiens [6] = species: Homo sapiens; assay: Activation of purified human antithrombin-low affinity heparin interaction assessed as antithrombin-mediated inhibition of factor 10a by measuring as second order association rate constant for chromogenic substrate hydrolysis at 1 uM by microplate reader based assay
Homo sapiens [7] = species: Homo sapiens; assay: Activation of purified human antithrombin-high affinity heparin interaction assessed as antithrombin-mediated inhibition of thrombin by measuring as second order association rate constant for chromogenic substrate hydrolysis at 1 uM by microplate reader based assay
Homo sapiens [8] = species: Homo sapiens; assay: Activation of purified human antithrombin-mediated inhibition of thrombin assessed as second order association rate constant for chromogenic substrate hydrolysis by microplate reader based assay
Homo sapiens [9] = species: Homo sapiens; assay: Activation of purified human antithrombin-mediated inhibition of factor 10a assessed as second order association rate constant for chromogenic substrate hydrolysis by microplate reader based assay
[10] = Activation of purified human antithrombin-unfractionated heparin interaction assessed as change in antithrombin intrinsic fluorescence by fluorescence spectrophotometry
How it was run: (§2)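 Antithrombin intrinsic fluorescence emission at 340 nm titrated with UFH (alone or after antithrombin preincubation with 37 μM compound) at room temperature, I = 0.15, 20 mM NaPO4, 100 mM NaCl, 0.1 mM EDTA, 0.1% PEG 8000, pH 7.4. Each point averaged from 100 readings at 1 s intervals; Kd obtained by data fitting.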

Homo sapiens [11] = species: Homo sapiens; assay: Activation of antithrombin in healthy human plasma assessed as inhibition of S-2238 hydrolysis at 148 uM incubated for 5 mins in presence of 1 uM unfractionated heparin; assay type: cell-free; parameters: scale not given: the % may be the effect or the level left
Homo sapiens [12] = species: Homo sapiens; assay: Activation of purified human antithrombin-high affinity heparin interaction assessed as antithrombin-mediated inhibition of factor 10a by measuring as second order association rate constant for chromogenic substrate hydrolysis at 1 uM by microplate reader based assay
[13] = Binding affinity to purified human antithrombin at 128 uM by isothermal titration calorimetry
Homo sapiens [14] = species: Homo sapiens; assay: Induction of conformational changes in purified human antithrombin assessed as induction of antithrombin polymer formation up to 14.8 uM at 37 or 42 degC incubated for 2 days in presence of urea by native PAGE; how it was run: as §1
Homo sapiens [15] = species: Homo sapiens; assay: Activation of citrullinated human antithrombin-mediated inhibition of factor 10a assessed as chromogenic substrate hydrolysis at 14.8 uM in presence of rabbit skeletal muscle […]; parameters: scale not given: the % may be the effect or the level left
How it was run: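 Plasma-purified antithrombin (1 mg/mL) incubated with rabbit skeletal muscle PAD IV (50:1 molar ratio antithrombin/PAD) ± 14.8 μM compound in 100 mM Tris-HCl, 5 mM CaCl2, pH 7.4, 37 °C, 15 min; stopped with 50 mM EDTA. Residual anti-FXa activity by chromogenic assay with heparin, bovine FXa, S-2765, A405. Two experiments in triplicate, % of antithrombin alone.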

[16] = target: T1, Antithrombin (Homo sapiens) (UniProt Q15950); assay: Activation of purified human antithrombin-unfractionated heparin assessed as change in antithrombin intrinsic fluorescence at 37 uM by fluorescence spectrophotometry relative to untreated heparin control; how it was run: as §2
T1 sequence (whole entry): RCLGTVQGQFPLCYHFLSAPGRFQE

Homo sapiens [17] = species: Homo sapiens; assay: Induction of conformational changes in purified human antithrombin assessed as induction of transition latent conformation up to 14.8 uM at 37 or 42 degC incubated for 2 days in absence of urea by native PAGE; how it was run: as §1
Homo sapiens [18] = species: Homo sapiens; assay: Activation of antithrombin in healthy human plasma assessed as inhibition of S-2238 hydrolysis at 148 uM incubated for 5 mins in presence of mouse Py-4-1 cells; assay type: cell-free; parameters: scale not given: the % may be the effect or the level left
[19] = Binding affinity to purified human antithrombin at 64 uM by isothermal titration calorimetry
[20] = Binding affinity to purified human antithrombin at 64 uM in presence of 37 uM d-myo-inositol 3,4,5,6-tetrakisphosphate by isothermal titration calorimetry

Structure (SMILES) | Activity (Homo sapiens [1]) | K (Homo sapiens [2]) [M⁻¹ s⁻¹] | Activity (Homo sapiens [3]) [%] | Activity (Homo sapiens [4]) [%] | Activity (Homo sapiens [5]) | K (Homo sapiens [6]) [M⁻¹ s⁻¹] | K (Homo sapiens [7]) [M⁻¹ s⁻¹] | K (Homo sapiens [8]) [M⁻¹ s⁻¹] | K (Homo sapiens [9]) [M⁻¹ s⁻¹] | Kd [10] [nM] | Activity (Homo sapiens [11]) [%] | K (Homo sapiens [12]) [M⁻¹ s⁻¹] | Kd [13] [nM] | Activity (Homo sapiens [14]) | Activity (Homo sapiens [15]) [%] | fold change (FC) [16] | Activity (Homo sapiens [17]) | Activity (Homo sapiens [18]) [%] | Kd [19] [nM] | Kd [20] [nM]
O=P(O)(O)O[C@@H]1[C@@H](OP(=O)(O)O)[C@H](OP(=O)(O)O)[C@@H](O)[C@@H](O)[C@H]1OP(=O)(O)O | inactive | 683000 | 40 | 37.2 | inactive | 87000 | 3.28e+06 | 23000 | 12000 | 45 | 97.3 | 2.28e+06 | 45 | inactive | 30 | 2.3 | inactive | 101 | – | –
CO[C@H]1O[C@H](COS(=O)(=O)O)[C@@H](O[C@@H]2O[C@@H](C(=O)O)[C@@H](O[C@H]3O[C@H](COS(=O)(=O)O)[C@@H](O[C@@H]4O[C@H](C(=O)O)[C@@H](O[C@H]5O[C@H](COS(=O)(=O)O)[C@@H](O)[C@H](O)[C@H]5NS(=O)(=O)O)[C@H](O)[C@H]4O)[C@H](OS(=O)(=O)O)[C@H]3NS(=O)(=O)O)[C@H](O)[C@H]2OS(=O)(=O)O)[C@H](O)[C@H]1NS(=O)(=O)O [FONDAPARINUX SODIUM] | – | – | – | – | – | – | – | – | – | – | – | – | – | – | – | – | – | – | 273 | 18.8
